Where two headings read alike, the source gives them in different places.
Legend:
[1] = test system: SK-N-MC Ewing sarcoma cell line; test: DIMSCAN in vitro testing, 96 h; format: cell-based; settings: for IC50: Homo sapiens, 96 h
How it was run: (§1)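 Neuroblastoma and Ewing sarcoma lines, STR-verified and maintained as in the originators' reports. Exposed for 96 h to test compound (DMSO stock diluted in medium) at 1 nM–10 μM. Viable cells quantified by fluorescein diacetate fluorescence with DIMSCAN digital image microscopy. Absolute IC50 = concentration giving 50% growth inhibition vs controls. Relative IC50 = concentration giving 50% of the maximum inhibitory effect.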

KT-10 Wilms xenograft = format: in vivo, mice
How it was run: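 Female CB17 scid mice bearing subcutaneous tumors, 10 per group. Dosed by oral gavage twice daily, 5 days weekly for 6 weeks, at 20.8, 10.4, 5.2 or 2.6 mg/kg, in 10% 2-hydroxypropyl-β-cyclodextrin/1% sodium bicarbonate. Event = quadrupled tumor volume; EFS by Kaplan–Meier, exact log-rank test. Per-mouse scores PD/SD/PR (≥50% regression)/CR (<0.10 cm3)/MCR; group median reported. PR, CR and MCR count as objective responses.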

Toxicity = format: in vivo, mice; settings: leukemia models at the MTD
How it was run: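 Deaths counted in control and treated arms of the xenograft efficacy studies (10 mice per solid tumor group, 8 per ALL group). A group would be excluded from analysis if mortality exceeded 25%.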

neuroblastoma cell lines = test: DIMSCAN in vitro testing, 96 h, neuroblastoma panel; format: cell-based
How it was run: as §1

[2] = test system: ALL-8 ALL T-cell xenograft; test: ALL xenograft; format: in vivo, mice
How it was run: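 Female NOD/scid mice inoculated intravenously with leukemia cells, 8 per group. Test compound suspended in 10% 2-hydroxypropyl-β-cyclodextrin/1% sodium bicarbonate in water. Given by oral gavage twice daily, 5 days weekly for 3 weeks, at 20.8, 10.4, 5.2 or 2.6 mg/kg. Blood %hCD45 of leukocytes tracked; event = hCD45 reaching 25%. EFS by Kaplan–Meier, exact log-rank vs controls. Median group response from individual scores.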

[3] = test system: SMS-KANR neuroblastoma cell line; test: DIMSCAN in vitro testing, 96 h; format: cell-based; settings: for IC50: Neuroblastoma cell, 96 h
[4] = test system: Ewing sarcoma (n = 11) and neuroblastoma (n = 17) cell lines; test: DIMSCAN in vitro testing, 96 h, whole extended panel; format: cell-based

COc1cc(Nc2ncc3c(n2)-c2ccc(Cl)cc2C(c2c(F)cccc2OC)=NC3)ccc1C(=O)O [MLN8237]
IC50 ([1]; read-out: Absolute IC50): 72 nM
IC50 ([1]; read-out: Relative IC50): 66 nM
Ymin ([1]; minimum T/C): 2.8%
EFS T/C (KT-10 Wilms xenograft; 2.6 mg/kg): 1.0
EFS activity (KT-10 Wilms xenograft; 2.6 mg/kg): Low
Estimate of median time to event (KT-10 Wilms xenograft; 2.6 mg/kg): 9.6 days
Median group response (KT-10 Wilms xenograft; 2.6 mg/kg): PD1 (if the TGD value ≤1.5, that mouse was considered PD1)
Response activity (KT-10 Wilms xenograft; 2.6 mg/kg): Low
Tumor volume T/C (KT-10 Wilms xenograft; 2.6 mg/kg): 0.84
Median RTV/hCD45 at end of study (KT-10 Wilms xenograft; 2.6 mg/kg): >4
EFS T/C (KT-10 Wilms xenograft; 5.2 mg/kg): 1.7
EFS activity (KT-10 Wilms xenograft; 5.2 mg/kg): Low
Estimate of median time to event (KT-10 Wilms xenograft; 5.2 mg/kg): 16.0 days
Median group response (KT-10 Wilms xenograft; 5.2 mg/kg): PD2 (if the TGD value >1.5, the mouse was considered PD2)
Response activity (KT-10 Wilms xenograft; 5.2 mg/kg): Int
Tumor volume T/C (KT-10 Wilms xenograft; 5.2 mg/kg): 0.71
Median RTV/hCD45 at end of study (KT-10 Wilms xenograft; 5.2 mg/kg): >4
EFS T/C (KT-10 Wilms xenograft; 10.4 mg/kg): 1.5
EFS activity (KT-10 Wilms xenograft; 10.4 mg/kg): Low
Estimate of median time to event (KT-10 Wilms xenograft; 10.4 mg/kg): 14.6 days
Median group response (KT-10 Wilms xenograft; 10.4 mg/kg): PD1 (if the TGD value ≤1.5, that mouse was considered PD1)
Response activity (KT-10 Wilms xenograft; 10.4 mg/kg): Low
Tumor volume T/C (KT-10 Wilms xenograft; 10.4 mg/kg): 0.53
Median RTV/hCD45 at end of study (KT-10 Wilms xenograft; 10.4 mg/kg): >4
EFS T/C (KT-10 Wilms xenograft; 20.8 mg/kg): >4.4
EFS activity (KT-10 Wilms xenograft; 20.8 mg/kg): High
Median group response (KT-10 Wilms xenograft; 20.8 mg/kg): MCR
Response activity (KT-10 Wilms xenograft; 20.8 mg/kg): High
Tumor volume T/C (KT-10 Wilms xenograft; 20.8 mg/kg): 0.35
Median RTV/hCD45 at end of study (KT-10 Wilms xenograft; 20.8 mg/kg): 0.0
mice that died in the treated arm (Toxicity): 5 of 24
IC50 (neuroblastoma cell lines; Neuroblastoma cell, read-out: relative IC50 values, neuroblastoma panel): 23 nM
median Ymin, neuroblastoma cell lines (neuroblastoma cell lines; median of neuroblastoma panel): 10.4%
EFS T/C ([2]; 2.6 mg/kg): 1.8
EFS activity ([2]; 2.6 mg/kg): Low
Estimate of median time to event ([2]; 2.6 mg/kg): 23.0 days
Median group response ([2]; 2.6 mg/kg): PD2 (if the TGD value >1.5, the mouse was considered PD2)
Response activity ([2]; 2.6 mg/kg): Int
Median RTV/hCD45 at end of study ([2]; 2.6 mg/kg): >25%
EFS T/C ([2]; 5.2 mg/kg): 2.5
EFS activity ([2]; 5.2 mg/kg): Int
Estimate of median time to event ([2]; 5.2 mg/kg): 31.6 days
Response activity ([2]; 5.2 mg/kg): High
Median RTV/hCD45 at end of study ([2]; 5.2 mg/kg): >25%
EFS T/C ([2]; 10.4 mg/kg): >3.3
EFS activity ([2]; 10.4 mg/kg): Int
Response activity ([2]; 10.4 mg/kg): High
Median RTV/hCD45 at end of study ([2]; 10.4 mg/kg): 6.2%
EFS T/C ([2]; 20.8 mg/kg): >3.3
EFS activity ([2]; 20.8 mg/kg): High
Median group response ([2]; 20.8 mg/kg): MCR
Response activity ([2]; 20.8 mg/kg): High
Median RTV/hCD45 at end of study ([2]; 20.8 mg/kg): 0.2%
IC50 ([3]; read-out: Absolute IC50): 26 nM
IC50 ([3]; read-out: Relative IC50): 23 nM
Ymin ([3]; SMS-KANR, minimum T/C): 11.4%
Ymin, maximum ([4]; maximum of 28 cell lines): 48.1%
Ymin, median ([4]; median of 28 cell lines): 10.9%
Ymin, minimum ([4]; minimum of 28 cell lines): 0.5%
IC50 ([4]; read-out: Absolute IC50, maximum): 10000 nM
IC50 ([4]; read-out: Absolute IC50, median): 37 nM
IC50 ([4]; read-out: Absolute IC50, minimum): 10 nM
IC50 ([4]; read-out: Relative IC50, maximum): 10000 nM
IC50 ([4]; read-out: Relative IC50, median): 32 nM
IC50 ([4]; read-out: Relative IC50, minimum): 9 nM

Source: paper PMC3215888 (Cancer Chemotherapy and Pharmacology, 2011)
